Measured values from different studies.
Protocols differ between the studies behind these lines.

| SMILES | cell line | effect on | mode | technique | time | IC50 |
| --- | --- | --- | --- | --- | --- | --- |
| COc1cc(Nc2nccc(-c3cnn4nc(OC)ccc34)n2)cc(C(F)(F)F)c1 | LN-229 | cell growth or viability | – | ATP luminescence | – | 0.58 µM |
| CO[C@@H](C[C@H]1C(C)=CC[C@@H]2[C@]3(C)C[C@H](O[C@@H]4O[C@@H](C)[C@H](OC(=O)c5cccc(O)c5)[C@@H](O[C@@H]5O[C@H](CO)[C@@H](O)[C@H](O)[C@H]5NC(C)=O)[C@H]4O)[C@@H](O)C(C)(C)[C@H]3CC[C@]21C)[C@H](N)C(=O)O | LN-229 | cell growth or viability | – | ATP luminescence | 6 days | 0.13 µM |
| COc1cc(-c2[o+]c3cc(O)cc(O)c3cc2O[C@@H]2O[C@H](CO)[C@@H](O)[C@H](O)[C@H]2O)ccc1O | SW780 | cell growth or viability | – | ATP luminescence | 72 h | 137 µM |
| Cc1c[nH]c(/C=C2\C(=O)Nc3ccccc32)c1CCC(=O)O | SW780 | cell growth or viability | – | MTT | 5 days | 6 µM |
| COc1cc2c(Oc3ccc(NC(=O)C4(C(=O)Nc5ccc(F)cc5)CC4)cc3F)ccnc2cc1OCCCN1CCOCC1 | Rh4 | cell growth or viability | – | – | 72 h | 0.22 µM |
| FC(F)(F)c1ccc(C(c2c[nH]c3ccccc23)c2c[nH]c3ccccc23)cc1 | LNCaP | cell growth or viability | – | MTT | 48 h | 13 µM |
| COc1cc2c(=O)n(CCN(C)C)c3c4cc5c(cc4ncc3c2cc1OC)OCO5 | RPMI 8402 | cell growth or viability | – | MTT | 96 h | 0.002 µM |
| O=C(O)C(c1c[nH]c2ccccc12)c1c[nH]c2ccccc12 | LNCaP | cell growth or viability | – | MTT | 48 h | > 100 µM |
| COc1cc2nccc(Oc3ccc(NC(=O)C4(C(=O)Nc5ccc(F)cc5)CC4)cc3)c2cc1OC | Rh4 | cell growth or viability | – | – | 72 h | 3.09 µM |
| CC(C)n1cc(C(c2ccc(/C=C/C(=O)O)s2)c2cn(C(C)C)c3ccccc23)c2ccccc21 | LNCaP | cell growth or viability | – | MTT | 48 h | 26 µM |
| OC[C@H]1O[C@@H](Oc2cc3c(O)cc(O)cc3[o+]c2-c2ccc(O)c(O)c2)[C@H](O)[C@@H](O)[C@H]1O | SW780 | cell growth or viability | – | ATP luminescence | 72 h | 84.5 µM |
| CC(=O)OCCC1=CC2C=CC=CC1C2C1CCCCC1=O (stereo not shown) | Jurkat | cell growth or viability | – | flow cytometry | – | 0.064 µM |
| COc1ccc(C(=O)O[C@@H]2CN3Cc4c(cc5c(c4OC)OCO5)[C@@]24C=C[C@H](OC)C[C@@H]34)cc1OC | MOLT-4 | cell growth or viability | – | WST-1 | – | 7.4 µM |
| O=C1CCCCC1C1C2C=CC=CC1C(CCCCOC1CCCCO1)=C2 (stereo not shown) | Jurkat | cell growth or viability | – | flow cytometry | – | 0.135 µM |
| CCN(CC)CCCCNc1ncc2cc(-c3cc(OC)cc(OC)c3)c(NC(=O)NC(C)(C)C)nc2n1 | SW780 | cell growth or viability | – | MTT | 5 days | 0.05 µM |
| CC(=O)c1cccc(/N=N/c2cc(/C=C/C(=O)O)ccc2O)c1 | PaCa-2 | cell growth or viability | – | MTT | – | > 50 µM |

| SMILES | cell line | effect on | mode | technique | time | IC50 |
| --- | --- | --- | --- | --- | --- | --- |
| NCc1cc2c(-c3ccccc3)n[nH]c2c(Nc2ccccc2)n1 | MIA PaCa-2 | cell growth or viability | – | MTS | 48 h | 2.3 µM |
| CCOc1cc(OCC)cc(C(=O)O[C@@H]2CN3Cc4c(cc5c(c4OC)OCO5)[C@@]24C=C[C@H](OC)C[C@@H]34)c1 | MOLT-4 | cell growth or viability | – | WST-1 | – | 7.6 µM |
| COc1ccc(-c2nc(OCc3cn(CC(=O)Nc4cccc(OC)c4)nn3)c3ccccc3n2)cc1 | WRL68 | cell growth or viability | – | MTT | 72 h | 82.7 µM |
| COc1cc(-c2oc3cc(O)cc(O)c3c(=O)c2O)ccc1O | SW780 | cell growth or viability | – | ATP luminescence | 72 h | 12.5 µM |
| Cc1cc(Nc2ncc(Cl)c(Nc3ccccc3S(=O)(=O)C(C)C)n2)c(OC(C)C)cc1C1CCNCC1 | Rh4 | cell growth or viability | – | – | 72 h | 0.34 µM |
| O=c1c(O[C@@H]2O[C@H](CO)[C@@H](O)[C@H](O)[C@H]2O)c(-c2ccc(O)c(O)c2)oc2cc(O)cc(O)c12 | SW780 | cell growth or viability | – | ATP luminescence | 72 h | 20.1 µM |
| O=C1CCCCC1C1C2C=CC=CC1/C(=C/c1ccccc1)C2 (stereo not shown) | Jurkat | cell growth or viability | – | flow cytometry | – | 0.082 µM |
| C#Cc1cccc(Nc2ncnc3cc(OCCOC)c(OCCOC)cc23)c1 | PaCa-2 | cell growth or viability | – | MTT | – | 0.06 µM |
| Cn1cc(C(c2ccc(/C=C/C(=O)O)s2)c2cn(C)c3ccccc23)c2ccccc21 | LNCaP | cell growth or viability | – | MTT | 48 h | > 20 µM |
| CC(C)C[C@H](NC(=O)[C@H](Cc1ccccc1)NC(=O)c1cnccn1)B(O)O | COV434 | cell growth or viability | – | ATP luminescence | – | 0.016 µM |
| COc1cccc2c1C(=O)c1c(O)c3c(c(O)c1C2=O)C[C@@](O)(C(=O)CO)C[C@@H]3O[C@H]1C[C@H](N)[C@H](O)[C@H](C)O1 | MIA PaCa-2 | cell growth or viability | – | MTS | 48 h | 0.049 µM |
| CC(=O)c1ccc(/N=N/c2cc(/C=C/C(=O)O)ccc2O)cc1 | PaCa-2 | cell growth or viability | – | MTT | – | > 50 µM |
| C[C@H](Nc1ncnc2nc[nH]c12)c1cc2cccc(Cl)c2c(=O)n1-c1ccccc1 | CD4+ T | lymphocyte proliferation | inhibitor | – | – | 0.1 µM |
| O=C(O)/C=C/c1ccc(O)c(O)c1 | PaCa-2 | cell growth or viability | – | MTT | – | 5.1 µM |
| COc1nc(OCc2cccc(-c3ccccc3)c2C)ccc1CNCCNC(C)=O | MC-38 | cell growth or viability | – | MTT | – | 2.9 µM |
